What all share (format): functional, cell-based
Assay [1] deals with P388. The experiment in a line: Cytotoxicity against mouse P388 cells assessed as growth inhibition after 72 hrs by MTT assay. The conditions noted are these: P388, 72 h. The procedure, abridged:
(§1)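 MTT read-out of cell growth, method as in an earlier report. IC50 is the concentration giving 50% inhibition of cell growth. Etoposide and cisplatin were run as positive controls.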
A general note: Tetrazolium assays rely on reduction of a dye to a coloured formazan, in cell work by metabolically active cells.

In assay [2] the test system is HT-29. The experiment in a line: Cytotoxicity against human HT-29 cells assessed as growth inhibition after 72 hrs by MTT assay. Particulars: HT-29, 72 h. The procedure, abridged:
as §1

The nature of assay [3]: Cytotoxicity against human HONE1 cells assessed as growth inhibition after 72 hrs by MTT assay. Particulars: HONE1, 72 h. The gist of the method:
as §1

In assay [4] the test system is MCF7. The experiment in a line: Cytotoxicity against human MCF7 cells assessed as growth inhibition after 72 hrs by MTT assay. Particulars: MCF7, 72 h. The procedure, abridged: as §1

The structures appear in SMILES notation.

With `CC1=CCC[C@H]2[C@@]1(C)[C@@H](OC(=O)c1cccnc1)[C@H](OC(=O)c1ccccc1)[C@]1(C)O[C@]3(COC(=O)C3)C[C@H](OC(=O)c3cccnc3)[C@]21C`, the IC50 (usually the concentration at which inhibition is half-maximal) in assay [1] is 5.8 µM; in assay [2] it was 4.7 µM; in assay [3], 3.5 µM; in assay [4], 5.7 µM.

As for `CC1=CCC[C@H]2[C@@]1(C)[C@@H](OC(=O)c1ccccc1)[C@H](OC(=O)C(O)C(C)C)[C@](C)(O)[C@]2(C)/C=C/C1=CC(=O)OC1` (stereo partly specified), the IC50 in assay [1] stood at 7.1 µM; in assay [2] it was 6.4 µM; in assay [3], 3.9 µM; in assay [4], 7.7 µM.

As for `CC(=O)O[C@H]1[C@H](OC(C)=O)[C@]2(C)O[C@]3(COC(=O)C3)C[C@H](OC(=O)c3ccccc3)[C@]2(C)[C@H]2CCC=C(C)[C@]12C`, the IC50 in assay [1] was found to be 5.2 µM; in assay [2] it was 4.1 µM; in assay [3] it was 4.2 µM; in assay [4], 6 µM.

For `COc1cc([C@@H]2c3cc4c(cc3[C@@H](O[C@@H]3O[C@@H]5CO[C@@H](C)O[C@H]5[C@H](O)[C@H]3O)[C@H]3COC(=O)[C@H]23)OCO4)cc(OC)c1O` [ETOPOSIDE], the IC50 is 1.3 µM in assay [1], 2 µM in assay [2], 1.2 µM in assay [3] and 2.2 µM in assay [4].
